Data published in publication PMC4263960 (Pediatric blood & cancer, 2013).

Assays:
RD cell line = assay: DIMSCAN in vitro cytotoxicity testing, RD; format: cell-based
In short: (§1)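 Test compound incubated with cells of a 24-line pediatric cancer panel for 96 h at 0.1 nM to 1 μM, then assessed by DIMSCAN. Relative IC50 (rIC50) derived per line. Panel comparison value is the panel rIC50 divided by the rIC50 of each cell line.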

Rh41 cell line = assay: DIMSCAN in vitro cytotoxicity testing, Rh41; format: cell-based
In short: as §1

Rh30 cell line = assay: DIMSCAN in vitro cytotoxicity testing, Rh30; format: cell-based
In short: as §1

Ramos-RA1 cell line = assay: DIMSCAN in vitro cytotoxicity testing, Ramos-RA1; format: cell-based
In short: as §1

KT-13 Wilms xenograft = assay: PPTP in vivo xenograft testing, KT-13; design: species or system mice
[1] = system: Rh30R ALV rhabdomyosarcoma xenograft; assay: PPTP in vivo xenograft testing, Rh30R; design: species or system mice
[2] = system: Rh36 EMB rhabdomyosarcoma xenograft; assay: PPTP in vivo xenograft testing, Rh36; design: species or system mice
[3] = system: BT-28 medulloblastoma xenograft; assay: PPTP in vivo xenograft testing, BT-28; design: species or system mice
[4] = system: BT-41 ependymoma xenograft; assay: PPTP in vivo xenograft testing, BT-41; design: species or system mice
[5] = system: GBM2 glioblastoma xenograft; assay: PPTP in vivo xenograft testing, GBM2; design: species or system mice
[6] = system: D645 glioblastoma xenograft; assay: PPTP in vivo xenograft testing, D645; design: species or system mice
[7] = system: NB-EBc1 neuroblastoma xenograft; assay: PPTP in vivo xenograft testing, NB-EBc1; design: species or system mice
[8] = system: NB-1643 neuroblastoma xenograft; assay: PPTP in vivo xenograft testing, NB-1643; design: species or system mice
[9] = system: OS-9 osteosarcoma xenograft; assay: PPTP in vivo xenograft testing, OS-9; design: species or system mice
[10] = system: OS-31 osteosarcoma xenograft; assay: PPTP in vivo xenograft testing, OS-31; design: species or system mice
[11] = system: ALL-19 ALL B-precursor xenograft; assay: PPTP in vivo xenograft testing, ALL-19; design: species or system mice
[12] = system: ALL-31 tertiary T-cell ALL xenograft; assay: PPTP in vivo xenograft testing, ALL-31; design: species or system mice
[13] = system: PPTP solid tumor xenografts; assay: PPTP in vivo testing, solid tumor xenograft panels summary; design: species or system mice
ALL xenografts = assay: PPTP in vivo testing, ALL xenograft panel summary; design: species or system mice
[14] = Human pharmacokinetics of eribulin; format: in vivo, humans; conditions: plasma, intravenous, 1.4 mg/m2
[15] = Eribulin pharmacokinetics in SCID mice
[16] = 1 mg/kg IP Q4Dx3 repeated at Day 21
[17] = NB-EBc1, 1 mg/kg IP Q4Dx3 repeated at Day 21
[18] = NB-1643, 1 mg/kg IP Q4Dx3 repeated at Day 21
[19] = 1.5 mg/kg IP Q4Dx3 repeated at Day 21

## C=C1C[C@@H]2CC[C@@]34C[C@H]5O[C@H]6[C@@H](O3)[C@H]3O[C@H](CC[C@@H]3O[C@H]6[C@H]5O4)CC(=O)C[C@@H]3[C@@H](OC)[C@@H](C[C@H](O)CN)O[C@H]3C[C@H]3O[C@@H](CC[C@@H]1O2)C[C@@H](C)C3=C [Eribulin]
RD cell line
  Panel rIC50/Line rIC50: 1.92
  Relative in/out%: −18%
  Ymin % (observed): 4.49%
RD cell line; Homo sapiens, 96 h, read-out: rIC50
  IC50: 0.14 nM
Rh41 cell line; Homo sapiens, Rh41, 96 h, read-out: rIC50
  IC50: 0.14 nM
Rh41 cell line; Rh41
  Panel rIC50/Line rIC50: 2.00
  Relative in/out%: −70%
  Ymin % (observed): 6.63%
Rh30 cell line; Rh30
  Panel rIC50/Line rIC50: 2.47
  Relative in/out%: −23%
  Ymin % (observed): 12.75%
Rh30 cell line; Rh30, 96 h, read-out: rIC50
  IC50: 0.11 nM
Ramos-RA1 cell line; 96 h, read-out: rIC50
  IC50: < 0.1 nM
Ramos-RA1 cell line; Ramos-RA1
  Panel rIC50/Line rIC50: >2.74
  Relative in/out%: −100%
  Ymin % (observed): 0.00%
KT-13 Wilms xenograft; 1 mg/kg IP
  EFS activity: Int (Intermediate activity = criteria (a) and (b) above, but not having a net reduction in median tumor volume for treated animals at the end of the study)
  Response activity: High (A high level of activity is indicated by a score of 6 or more)
  T/C volume activity: High (High activity = T/C ≤0.15)
KT-13 Wilms xenograft; [16]
  EFS T/C: >3.3
  Median final RTV (CD45%): 1.1
KT-13 Wilms xenograft; 1 mg/kg IP, Day 21 or earlier
  Tumor volume T/C: 0.15
[1]; 1 mg/kg IP
  EFS activity: High (High activity requires: (a) an EFS T/C >2; (b) a significant difference in EFS distributions, and (c) a net reduction in median tumor volume for animals in the treated group at the end of treatment as compared to at treatment initiation)
  Response activity: High (A high level of activity is indicated by a score of 6 or more)
  T/C volume activity: High (High activity = T/C ≤0.15)
[1]; [16]
  EFS T/C: >4.3
  Median final RTV (CD45%): 0.0
[1]; 1 mg/kg IP, Day 21 or earlier
  Tumor volume T/C: 0.11
[2]; 1 mg/kg IP
  EFS activity: High (High activity requires: (a) an EFS T/C >2; (b) a significant difference in EFS distributions, and (c) a net reduction in median tumor volume for animals in the treated group at the end of treatment as compared to at treatment initiation)
  Response activity: High (A high level of activity is indicated by a score of 6 or more)
  T/C volume activity: High (High activity = T/C ≤0.15)
[2]; [16]
  EFS T/C: >6.3
  Median final RTV (CD45%): 0.0
[2]; 1 mg/kg IP, Day 21 or earlier
  Tumor volume T/C: 0.10
[3]; 1 mg/kg IP
  EFS activity: High (High activity requires: (a) an EFS T/C >2; (b) a significant difference in EFS distributions, and (c) a net reduction in median tumor volume for animals in the treated group at the end of treatment as compared to at treatment initiation)
  Response activity: Int (intermediate activity by a score of ≥2 but <6)
  T/C volume activity: Int (Intermediate activity = T/C ≤0.45 but >0.15)
[3]; [16]
  EFS T/C: >3.3
  Median final RTV (CD45%): 0.7
[3]; 1 mg/kg IP, Day 21 or earlier
  Tumor volume T/C: 0.44
[4]; 1 mg/kg IP
  Response activity: Int (intermediate activity by a score of ≥2 but <6)
  T/C volume activity: Int (Intermediate activity = T/C ≤0.45 but >0.15)
[4]; [16]
  Median final RTV (CD45%): 1.3
[4]; 1 mg/kg IP, Day 21 or earlier
  Tumor volume T/C: 0.42
[5]; 1 mg/kg IP
  EFS activity: High (High activity requires: (a) an EFS T/C >2; (b) a significant difference in EFS distributions, and (c) a net reduction in median tumor volume for animals in the treated group at the end of treatment as compared to at treatment initiation)
  Response activity: High (A high level of activity is indicated by a score of 6 or more)
  T/C volume activity: Low (Low activity = T/C >0.45)
[5]; [16]
  EFS T/C: >3.5
  Median final RTV (CD45%): 0.6
[5]; 1 mg/kg IP, Day 21 or earlier
  Tumor volume T/C: 1.00
[6]; 1 mg/kg IP
  EFS activity: Int (Intermediate activity = criteria (a) and (b) above, but not having a net reduction in median tumor volume for treated animals at the end of the study)
  Response activity: High (A high level of activity is indicated by a score of 6 or more)
  T/C volume activity: High (High activity = T/C ≤0.15)
[6]; [16]
  EFS T/C: >7.1
  Median final RTV (CD45%): 3.8
[6]; 1 mg/kg IP, Day 21 or earlier
  Tumor volume T/C: 0.07
[7]; NB-EBc1, 1 mg/kg IP
  EFS activity: Low (Low activity = EFS T/C <2)
  Response activity: Low (low activity by a score of <2)
  T/C volume activity: Low (Low activity = T/C >0.45)
[7]; [17]
  EFS T/C: 1.1
  Median final RTV (CD45%): >4
  Time to event: 4.5
[7]; NB-EBc1, 1 mg/kg IP, Day 21 or earlier
  Tumor volume T/C: 0.82
[7]; NB-EBc1 neuroblastoma xenograft
  objective response: not responsive
[8]; NB-1643, 1 mg/kg IP
  EFS activity: High (High activity requires: (a) an EFS T/C >2; (b) a significant difference in EFS distributions, and (c) a net reduction in median tumor volume for animals in the treated group at the end of treatment as compared to at treatment initiation)
  Response activity: High (A high level of activity is indicated by a score of 6 or more)
  T/C volume activity: High (High activity = T/C ≤0.15)
[8]; [18]
  EFS T/C: >4.7
  Median final RTV (CD45%): 0.6
[8]; NB-1643, 1 mg/kg IP, Day 21 or earlier
  Tumor volume T/C: 0.01
[8]; NB-1643 neuroblastoma xenograft
  objective response: achieved an objective response
[9]; 1 mg/kg IP
  EFS activity: Low (Low activity = EFS T/C <2)
  Response activity: Low (low activity by a score of <2)
  T/C volume activity: Low (Low activity = T/C >0.45)
[9]; [16]
  EFS T/C: 1.4
  Median final RTV (CD45%): >4
  Time to event: 26.3
[9]; 1 mg/kg IP, Day 21 or earlier
  Tumor volume T/C: 0.61
[10]; 1 mg/kg IP
  EFS activity: Int (Intermediate activity = criteria (a) and (b) above, but not having a net reduction in median tumor volume for treated animals at the end of the study)
  Response activity: Int (intermediate activity by a score of ≥2 but <6)
  T/C volume activity: Int (Intermediate activity = T/C ≤0.45 but >0.15)
[10]; [16]
  EFS T/C: >2.6
  Median final RTV (CD45%): 1.8
[10]; 1 mg/kg IP, Day 21 or earlier
  Tumor volume T/C: 0.27
[11]; 1.5 mg/kg IP
  EFS activity: High (High activity requires: (a) an EFS T/C >2; (b) a significant difference in EFS distributions, and (c) a net reduction in median tumor volume for animals in the treated group at the end of treatment as compared to at treatment initiation)
  Response activity: High (A high level of activity is indicated by a score of 6 or more)
[11]; [19]
  EFS T/C: >8.4
[11]; CD45%, 1.5 mg/kg IP
  Median final RTV (CD45%): 0.0%
[12]; 1.5 mg/kg IP
  EFS activity: Int (Intermediate activity = criteria (a) and (b) above, but not having a net reduction in median tumor volume for treated animals at the end of the study)
  Response activity: High (A high level of activity is indicated by a score of 6 or more)
[12]; [19]
  EFS T/C: >3.7
[12]; CD45%, 1.5 mg/kg IP
  Median final RTV (CD45%): 12.9%
[13]; Ewing sarcoma xenografts
  xenografts with CR or maintained CR: four of five
[13]; Ewing sarcoma xenografts, listed as eribulin
  xenografts with CR or maintained CR: 4 of 5
[13]; evaluable Ewing sarcoma xenografts
  xenografts with high EFS T/C activity: three of four
[13]; evaluable osteosarcoma xenografts
  xenografts with high EFS T/C activity: three of five
[13]; evaluable solid tumor xenografts, 1 mg/kg
  xenografts with significant difference in EFS distribution compared to control: 29 of 35
[13]; glioblastoma xenografts
  xenografts with CR or maintained CR: two of four
  xenografts with high EFS T/C activity: two of four
[13]; osteosarcoma xenografts
  xenografts with CR or maintained CR: three of six
  xenografts with high activity: three
[13]; rhabdomyosarcoma xenografts
  xenografts with CR or maintained CR: six of seven
  xenografts with MCR: 6 of 7
  xenografts with high EFS T/C activity: six of seven
[13]; solid tumor models
  lines with high EFS T/C activity: 17
  lines with intermediate EFS T/C activity: seven
[13]; solid tumor xenografts, 1 mg/kg
  xenografts with objective response: 18 of 35
ALL xenografts; ALL panel
  xenografts with CR or MCR: All eight
  xenografts with high EFS T/C activity: six of eight
ALL xenografts; evaluable ALL xenografts, 1.5 mg/kg
  xenografts with significant difference in EFS distribution compared to control: 8 of 8
[14]
  AUC: 1580 ng·h/mL
[15]; 1 mg/kg dose, SCID mice
  AUC (area under the plasma drug concentration-time curve): 658 ng·h/mL
[15]; preclinical setting, three doses of 1 mg/kg per course
  AUC per course of treatment: 1,974 ng hour/ml
